30 compounds from ChEMBL document CHEMBL4041513, “In silico identification, design and synthesis of novel piperazine-based antiviral agents targeting the hepatitis C virus helicase” (Eur J Med Chem, 2017) can be followed below.

Each structure is given as a SMILES string. Some results are limits rather than exact numbers.

One data set has as its system Hepatitis C virus. Briefly: Antiviral activity against HCV genotype 1b infected in human HuH5.2 cells with persistent I389luc-ubi-neo/NS3-3'/5.1 replicon after 72 hrs by luciferase reporter gene assay. It counts as functional, cell-based, Hepacivirus hominis. To be noted: Huh-5-2, 72 h. In short, it runs like this:
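Huh 5-2 cells carrying the genotype 1b I389luc-ubi-neo/NS3-3'/5.1 replicon were seeded at 6 500 cells/well in Geneticin-free DMEM/10% FCS and left overnight. Compounds from DMSO stocks were added in a four-step 1-to-5 series for the first screen or an eight-step 1-to-2 series for dose-response curves, then 72 h at 37 °C. Luciferase luminescence after lysis, as % of untreated controls, gave EC50; mean of ≥2 experiments.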

Data set [1] can be described thus: Selectivity index, ratio of CC50 for human HuH5.2 cells to EC50 for HCV genotype 1b infected in human HuH5.2 cells with persistent I389luc-ubi-neo/NS3-3'/5.1 replicon.
Data set [2] in a line: Inhibition of HCV NS3 helicase DNA unwinding activity using fluorescent DNA substrate by molecular beacon assay. Also noted: species or system Hepacivirus hominis. In short, it runs like this: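 Molecular beacon unwinding reaction: 25 mM MOPS pH 6.5, 1.25 mM MgCl2, 5% DMSO, 5 µg/ml BSA, 0.01% Tween20, 0.05 mM DTT, 5 nM fluorescent DNA substrate, 12.5 nM NS3h, 1 mM ATP. Duplicate two-fold dilutions spanned 1 mM to 0.78 µM. Data normalised to no-inhibitor and no-enzyme controls; IC50 from variable-slope Hill fit.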

The nature of data set [3]: Cytotoxicity against human HuH5.2 cells assessed as reduction in cell viability after 72 hrs by MTS assay. It is filed as cell-based, Huh-5-2. An outline of the steps: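 Huh 5-2 cells carrying the genotype 1b I389luc-ubi-neo/NS3-3'/5.1 replicon were seeded at 6 500 cells/well in medium without Geneticin one day ahead. Compounds (DMSO stock) were added as 1:5 four-step or 1:2 eight-step dilutions for 72 h at 37 °C.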

For `O=S(=O)(NCCCN1CCN(CCCNS(=O)(=O)c2ccc3ccccc3c2)CC1)c1ccc2ccccc2c1`, the EC50 with Hepatitis C virus was 4.9 µM. The “Ratio CC50/EC50” value in data set [1] is 10. Moreover, it took 460 µM to reach half-maximal inhibition in data set [2] (IC50). The cytotoxic concentration (CC50) at 72 h in data set [3] was 49.9 µM.

`O=S(=O)(NCCN1CCN(CCNS(=O)(=O)c2ccc(Cl)cc2)CC1)c1ccc(Cl)cc1` had a 50% effective concentration (EC50) in the data set on Hepatitis C virus of over 95.9 µM. Moreover, in data set [2], the IC50 was found to be 250 µM. Moreover, the CC50 at 72 h in data set [3] was over 95.9 µM.

With `O=C(O)C1=CC(=C(c2ccc(O)c(C(=O)O)c2)c2ccc(O)c(C(=O)O)c2)C=CC1=O` [AURINTRICARBOXYLIC ACID], it took 0.3 µM to reach half-maximal inhibition in data set [2] (IC50). In other words, the sub-micromolar range.

With `O=S(=O)(NCCCCN1CCN(CCCCNS(=O)(=O)c2ccc(Cl)cc2)CC1)c1ccc(Cl)cc1`, in the data set on Hepatitis C virus, the EC50 came out at 66.7 µM and the 90% effect level (EC90) was put at 164 µM. Further, the “Ratio CC50/EC50” value in data set [1] is recorded as over 2.5. The compound further registered a half-maximal inhibitory concentration (IC50) in data set [2] of 790 µM. The CC50 at 72 h in data set [3] is over 173 µM.

Compound `O=S(=O)(NCCCN1CCN(CCCNS(=O)(=O)c2ccc(-c3ccccc3)cc2)CC1)c1ccc(-c2ccccc2)cc1` came in with an EC50 in the data set with Hepatitis C virus of 1.2 µM. In data set [1], the “Ratio CC50/EC50” value worked out at 3.9. In data set [2], this compound returned an IC50 of 630 µM. Moreover, the cytotoxic concentration (CC50) at 72 h in data set [3] worked out at 4.9 µM.

In the data set on Hepatitis C virus, `O=S(=O)(NCCCN1CCN(CCCNS(=O)(=O)c2cccc3cccnc23)CC1)c1cccc2cccnc12` had a concentration for a half-maximal effect (EC50) of 42.5 µM and an EC90 of over 172 µM. The “Ratio CC50/EC50” value in data set [1] is listed as over 4. This compound gave a half-maximal inhibitory concentration (IC50) in data set [2] of over 1000 µM. The 50% cytotoxic concentration (CC50) at 72 h in data set [3] is over 172 µM.

Compound `O=S(=O)(NCCCN1CCN(CCCNS(=O)(=O)c2ccc(C(F)(F)F)cc2)CC1)c1ccc(C(F)(F)F)cc1` gave a 50% effective concentration (EC50) with Hepatitis C virus of 6.5 µM. In addition, the “Ratio CC50/EC50” value in data set [1] is on record as over 25. This compound also showed a 50% inhibitory concentration (IC50) in data set [2] of over 1000 µM. For the same compound, in data set [3], the 50% cytotoxic concentration (CC50) at 72 h is over 162 µM.

Consider `O=S(=O)(NCCN1CCN(CCNS(=O)(=O)c2ccc3ccccc3c2)CC1)c1ccc2ccccc2c1`, for which the response in the data set on Hepatitis C virus was half-maximal at 10.6 µM (EC50). For the same compound, in data set [1], the “Ratio CC50/EC50” value was over 8.5. This compound displayed an IC50 in data set [2] of 690 µM. Besides, in data set [3], the half-maximal cytotoxic concentration (CC50) at 72 h is over 90.5 µM.

With `CC(C)(C)c1ccc(S(=O)(=O)NCCCN2CCN(CCCNS(=O)(=O)c3ccc(Cl)cc3)CC2)cc1`, in the data set on Hepatitis C virus, the EC50 stood at 2.21 µM and the EC90 was 4.96 µM. In addition, the “Ratio CC50/EC50” value in data set [1] is 4. In data set [2], the IC50 turned out to be 310 µM. Moreover, the CC50 at 72 h in data set [3] is 8.77 µM.

On to `O=C(CCNS(=O)(=O)c1ccc(Cl)cc1)N1CCN(CCCNS(=O)(=O)c2ccc(Cl)cc2)CC1`, for which, in the data set with Hepatitis C virus, the concentration giving a half-maximal response (EC50) turned out to be 9.32 µM and the 90% effect level (EC90) was put at 25.9 µM. For the same compound, the “Ratio CC50/EC50” value in data set [1] is reported as 7.4. Moreover, the concentration for half-maximal inhibition (IC50) in data set [2] is over 1000 µM. Further, the cytotoxic concentration (CC50) at 72 h in data set [3] turned out to be 69.1 µM.

Regarding `CCOC(=O)c1ccc(S(=O)(=O)NCCCN2CCN(CCCNS(=O)(=O)c3ccc(C(=O)OCC)cc3)CC2)cc1`, the EC50 in the data set on Hepatitis C virus was 56.2 µM. The “Ratio CC50/EC50” value in data set [1] was over 2.8. This compound also had a half-inhibitory concentration (IC50) in data set [2] of over 1000 µM. Besides, the 50% cytotoxic concentration (CC50) at 72 h in data set [3] was over 160 µM.

In the data set with Hepatitis C virus, `O=S(=O)(NCCCN1CCN(CCCNS(=O)(=O)c2cccc3ccccc23)CC1)c1cccc2ccccc12` had an EC50 of over 172 µM and an EC90 of over 172 µM. In data set [2], the IC50 was over 1000 µM. Besides, in data set [3], the CC50 at 72 h is over 172 µM.

`CC(C)(C)c1ccc(S(=O)(=O)NCCCN2CCN(C(=O)CCNS(=O)(=O)c3ccc(C(C)(C)C)cc3)CC2)cc1`: the half-maximal effective concentration (EC50) in the data set on Hepatitis C virus turned out to be 3.84 µM. Further, the “Ratio CC50/EC50” value in data set [1] worked out at 5.4. In addition, the half-maximal inhibitory concentration (IC50) in data set [2] is over 1000 µM. The 50% cytotoxic concentration (CC50) at 72 h in data set [3] worked out at 20.8 µM.

For the compound `CC(C)(C)c1ccc(S(=O)(=O)NCCCN2CCN(CCNS(=O)(=O)c3ccc(C(C)(C)C)cc3)CC2)cc1`, in the data set on Hepatitis C virus, the half-maximal effective concentration (EC50) was 1.7 µM. In data set [1], the “Ratio CC50/EC50” value is listed as 3.1. In data set [2], the IC50 came to 170 µM. The CC50 at 72 h in data set [3] worked out at 5.21 µM.

In the data set on Hepatitis C virus, `O=[N+]([O-])c1ccc(S(=O)(=O)NCCCN2CCN(CCCNS(=O)(=O)c3ccc([N+](=O)[O-])cc3)CC2)cc1` had an EC50 of 18.1 µM and an EC90 of 61.1 µM. Further, in data set [1], the “Ratio CC50/EC50” value stood at 4.4. The CC50 at 72 h in data set [3] was 77.4 µM.

As for `O=C1N/C(=N/N=C/c2ccccc2O)SC1Cc1ccc(Br)cc1` (centres undefined), the EC50 in the data set on Hepatitis C virus was 10.4 µM. In addition, the “Ratio CC50/EC50” value in data set [1] turned out to be 1.5. Also, the half-maximal cytotoxic concentration (CC50) at 72 h in data set [3] worked out at 15.7 µM.

In the data set on Hepatitis C virus, `Cc1ccc(S(=O)(=O)NCCCN2CCN(CCCNS(=O)(=O)c3ccc(Cl)cc3)CC2)cc1` returned an EC50 of 9.93 µM and an EC90 of 36 µM. Further, the “Ratio CC50/EC50” value in data set [1] came to 4.9. Also, the CC50 at 72 h in data set [3] stood at 48.8 µM.

In the data set on Hepatitis C virus, `O=S(=O)(NCCCN1CCN(CCCNS(=O)(=O)c2ccc(C(F)(F)F)cc2)CC1)c1ccc(Cl)cc1` came in with a concentration for a half-maximal effect (EC50) of 10.1 µM and a 90% effect concentration (EC90) of 33.5 µM. Besides, the “Ratio CC50/EC50” value in data set [1] came out at 6.3. Moreover, in data set [3], the 50% cytotoxic concentration (CC50) at 72 h was found to be 63.7 µM.

For `Cc1ccc(S(=O)(=O)NCCCN2CCN(CCCNS(=O)(=O)c3ccc(C(C)(C)C)cc3)CC2)cc1`, in the data set on Hepatitis C virus, the 50% effective concentration (EC50) turned out to be 3.5 µM and the concentration for an effect of 90% (EC90) came out at 9.44 µM. In data set [1], the “Ratio CC50/EC50” value came out at 4.2. The CC50 at 72 h in data set [3] amounted to 14.6 µM.

In the data set with Hepatitis C virus, `O=S(=O)(NCCCN1CCN(CCCNS(=O)(=O)c2cccc(Cl)c2)CC1)c1cccc(Cl)c1` displayed a 50% effective concentration (EC50) of 76.9 µM and an EC90 of 173 µM. In addition, in data set [1], the “Ratio CC50/EC50” value is reported as over 2.4. Moreover, in data set [3], the CC50 at 72 h was over 182 µM.

Turning to `COc1ccc(S(=O)(=O)NCCCN2CCN(CCCNS(=O)(=O)c3ccc(OC)c(OC)c3)CC2)cc1OC`, in the data set on Hepatitis C virus, a half-maximal response (EC50) required 82 µM and the EC90 was over 166 µM. Moreover, in data set [1], the “Ratio CC50/EC50” value is over 2. Further, the CC50 at 72 h in data set [3] was over 166 µM.

As to `Cc1ccc2nc(-c3ccc4nc(-c5ccc(N)cc5)sc4c3)sc2c1S(=O)(=O)O`, in data set [2], the IC50 stood at 10 µM.

In turn, `O=S(=O)(NCCNc1ccc(NCCNS(=O)(=O)c2ccc(Cl)cc2)cc1)c1ccc(Cl)cc1` registered an EC50 in the data set with Hepatitis C virus of 12.1 µM. In data set [1], the “Ratio CC50/EC50” value was found to be 1.8. The CC50 at 72 h in data set [3] turned out to be 22 µM.

Compound `O=C1NC(=O)/C(=C\c2ccc(-c3ccc(Cl)cc3Cl)o2)S1` displayed an EC50 in the data set with Hepatitis C virus of 13.2 µM. The “Ratio CC50/EC50” value in data set [1] is listed as 2.5. Moreover, the cytotoxic concentration (CC50) at 72 h in data set [3] was 33.4 µM.

`O=S(=O)(NCCCN1CCN(CCCNS(=O)(=O)c2ccc(C(F)(F)F)cc2)CC1)c1ccccc1` returned an EC50 with Hepatitis C virus of 12.1 µM. For the same compound, the “Ratio CC50/EC50” value in data set [1] came out at 5.8. Also, in data set [3], the CC50 at 72 h was determined as 70.8 µM.

Turning to `O=[N+]([O-])c1ccc(S(=O)(=O)NCCN2CCN(CCNS(=O)(=O)c3ccc([N+](=O)[O-])cc3)CC2)cc1`, in the data set with Hepatitis C virus, the EC50 came to 17.4 µM. The “Ratio CC50/EC50” value in data set [1] is reported as over 10.6. In data set [3], the CC50 at 72 h is over 184 µM.

In the data set with Hepatitis C virus, `O=S(=O)(NCCCN1CCN(CCNS(=O)(=O)c2ccccc2)CC1)c1ccccc1` had an EC50 of 69.2 µM and an EC90 of 212 µM. Besides, the “Ratio CC50/EC50” value in data set [1] is listed as over 3.1. Moreover, the CC50 at 72 h in data set [3] is over 214 µM.

Regarding `COc1ccc(C(=O)C2=C(O)C(=O)N(c3cnoc3C)C2c2ccc(C(C)(C)C)cc2)cc1OC` (centres undefined), the EC50 in the data set with Hepatitis C virus stood at 57.2 µM. For the same compound, in data set [1], the “Ratio CC50/EC50” value is over 1.8. Further, the CC50 at 72 h in data set [3] was over 105 µM.

For `O=C(O)c1ccc(S(=O)(=O)NCCCN2CCN(CCCNS(=O)(=O)c3ccc(C(=O)O)cc3)CC2)cc1`, the EC50 in the data set on Hepatitis C virus was over 176 µM. In data set [2], this compound returned an IC50 of over 1000 µM. The CC50 at 72 h in data set [3] is over 176 µM.

Turning to `O=S(=O)(NCCCN1CCCCC1)c1ccc(Cl)cc1`, in the data set on Hepatitis C virus, the 50% effective concentration (EC50) came to 61.9 µM. In addition, the “Ratio CC50/EC50” value in data set [1] stood at 2.3. Also, in data set [3], the 50% cytotoxic concentration (CC50) at 72 h was found to be 145 µM.
